# According to ChEMBL document CHEMBL3580554, “Design, synthesis, and anticonvulsant activity of new hybrid compounds derived from 2-(2,5-dioxopyrrolidin-1-yl)propanamides and 2-(2,5-dioxopyrrolidin-1-yl)butanamides” (J Med Chem, 2015):
# Key:
# Rattus norvegicus [1] = species: Rattus norvegicus; test: Inhibition of [125I]omega-conotoxin GVIA binding to N-type calcium channel in rat cerebral cortex synaptosomes at 100 uM incubated for 30 mins by scintillation counting based radioligand displacement assay; type: subcellular
# Rattus norvegicus [2] = species: Rattus norvegicus; test: Inhibition of [3H]BTX binding to sodium channel site 2 in rat cerebral cortex synaptosomes at 100 uM incubated for 60 mins by scintillation counting based radioligand displacement assay; type: subcellular
# In short: (§1)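 Synaptoneurosomal preparations from rat cerebral cortex were used. The read-out was inhibition of specific [3H]BTX binding to the voltage-sensitive sodium channel (site 2), expressed as % inhibition of control specific binding. Compounds were tested at 1, 10, 100 and 500 μM. Inhibition above 50% was taken as significant.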
# Rattus norvegicus [3] = species: Rattus norvegicus; test: Inhibition of [3H]BTX binding to sodium channel site 2 in rat cerebral cortex synaptosomes at 10 uM incubated for 60 mins by scintillation counting based radioligand displacement assay; type: subcellular; in short: as §1
# Rattus norvegicus [4] = species: Rattus norvegicus; test: Inhibition of [3H]BTX binding to sodium channel site 2 in rat cerebral cortex synaptosomes at 1 uM incubated for 60 mins by scintillation counting based radioligand displacement assay; type: subcellular; in short: as §1
# Rattus norvegicus [5] = species: Rattus norvegicus; test: Inhibition of [3H]BTX binding to sodium channel site 2 in rat cerebral cortex synaptosomes at 500 uM incubated for 60 mins by scintillation counting based radioligand displacement assay; type: subcellular; in short: as §1
# Mus musculus [6] = test: Anticonvulsant activity in Swiss mouse assessed as protection against seizures at 300 mg/kg, ip dosed 0.25 hrs before initiation of maximal electroconvulsions by maximal electroshock test; type: functional
# In short: (§2)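 Mice were dosed i.p. at a fixed 300 or 100 mg/kg (6 Hz: 100 mg/kg only). Protection was then scored against MES, sc PTZ or 6 Hz seizures at pretreatment times of 0.25, 0.5, 1 and 2 h. Groups were four mice, scored as number protected / number tested. This also gives the time course and time of peak effect.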
# Mus musculus [7] = test: Anticonvulsant activity in Swiss mouse assessed as protection against seizures at 300 mg/kg, ip dosed 0.5 hrs before initiation of maximal electroconvulsions by maximal electroshock test; type: functional; in short: as §2
# Mus musculus [8] = test: Anticonvulsant activity in Swiss mouse assessed as protection against seizures at 300 mg/kg, ip dosed 1 hr before initiation of maximal electroconvulsions by maximal electroshock test; type: functional; in short: as §2
# Mus musculus [9] = test: Anticonvulsant activity in Swiss mouse assessed as protection against seizures at 300 mg/kg, ip dosed 2 hrs before initiation of maximal electroconvulsions by maximal electroshock test; type: functional; in short: as §2
# Mus musculus [10] = test: Anticonvulsant activity in Swiss mouse assessed as protection against seizures at 100 mg/kg, ip dosed 0.25 hrs before initiation of maximal electroconvulsions by maximal electroshock test; type: functional; in short: as §2
# Mus musculus [11] = test: Anticonvulsant activity in Swiss mouse assessed as protection against seizures at 100 mg/kg, ip dosed 0.5 hrs before initiation of maximal electroconvulsions by maximal electroshock test; type: functional; in short: as §2
# Mus musculus [12] = test: Anticonvulsant activity in Swiss mouse assessed as protection against seizures at 100 mg/kg, ip dosed 1 hr before initiation of maximal electroconvulsions by maximal electroshock test; type: functional; in short: as §2
# Mus musculus [13] = test: Anticonvulsant activity in Swiss mouse assessed as protection against seizures at 100 mg/kg, ip dosed 2 hrs before initiation of maximal electroconvulsions by maximal electroshock test; type: functional; in short: as §2
# Mus musculus [14] = test: Anticonvulsant activity in Swiss mouse assessed as protection against seizures at 300 mg/kg, ip dosed 0.25 hrs before pentylenetetrazole challenge by subcutaneous pentylenetetrazole seizure test; type: functional; in short: as §2
# Mus musculus [15] = test: Anticonvulsant activity in Swiss mouse assessed as protection against seizures at 300 mg/kg, ip dosed 0.5 hrs before pentylenetetrazole challenge by subcutaneous pentylenetetrazole seizure test; type: functional; in short: as §2
# Mus musculus [16] = test: Anticonvulsant activity in Swiss mouse assessed as protection against seizures at 300 mg/kg, ip dosed 1 hr before pentylenetetrazole challenge by subcutaneous pentylenetetrazole seizure test; type: functional; in short: as §2
# Mus musculus [17] = test: Anticonvulsant activity in Swiss mouse assessed as protection against seizures at 300 mg/kg, ip dosed 2 hrs before pentylenetetrazole challenge by subcutaneous pentylenetetrazole seizure test; type: functional; in short: as §2
# Mus musculus [18] = test: Anticonvulsant activity in Swiss mouse assessed as protection against seizures at 100 mg/kg, ip dosed 0.25 hrs before pentylenetetrazole challenge by subcutaneous pentylenetetrazole seizure test; type: functional; in short: as §2
# Mus musculus [19] = test: Anticonvulsant activity in Swiss mouse assessed as protection against seizures at 100 mg/kg, ip dosed 0.5 hrs before pentylenetetrazole challenge by subcutaneous pentylenetetrazole seizure test; type: functional; in short: as §2
# Mus musculus [20] = test: Anticonvulsant activity in Swiss mouse assessed as protection against seizures at 100 mg/kg, ip dosed 1 hr before pentylenetetrazole challenge by subcutaneous pentylenetetrazole seizure test; type: functional; in short: as §2
# Mus musculus [21] = test: Anticonvulsant activity in Swiss mouse assessed as protection against seizures at 100 mg/kg, ip dosed 2 hrs before pentylenetetrazole challenge by subcutaneous pentylenetetrazole seizure test; type: functional; in short: as §2
# Mus musculus [22] = test: Anticonvulsant activity in Swiss mouse model of 6 Hz psychomotor seizure mode assessed as protection against seizures at 100 mg/kg, ip dosed 0.25 hrs before 6 Hz electrical stimulation by 6 Hz test; type: functional; in short: as §2
# Mus musculus [23] = test: Anticonvulsant activity in Swiss mouse model of 6 Hz psychomotor seizure mode assessed as protection against seizures at 100 mg/kg, ip dosed 0.5 hrs before 6 Hz electrical stimulation by 6 Hz test; type: functional; in short: as §2
# Mus musculus [24] = test: Anticonvulsant activity in Swiss mouse model of 6 Hz psychomotor seizure mode assessed as protection against seizures at 100 mg/kg, ip dosed 1 hr before 6 Hz electrical stimulation by 6 Hz test; type: functional; in short: as §2
# Mus musculus [25] = test: Anticonvulsant activity in Swiss mouse model of 6 Hz psychomotor seizure mode assessed as protection against seizures at 100 mg/kg, ip dosed 2 hrs before 6 Hz electrical stimulation by 6 Hz test; type: functional; in short: as §2
# Mus musculus [26] = species: Mus musculus; test: Protective index, ratio of neurotoxic TD50 in Swiss mouse by Chimney test to anticonvulsant ED50 in Swiss mouse measured at 0.5 hrs of time to peak effect by maximal electroshock test
# In short: (§3)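 Protective index was calculated as TD50 (chimney test, mouse, i.p.) divided by ED50 from the matching MES, sc PTZ or 6 Hz test, both taken at the time of peak effect.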
# Mus musculus [27] = test: Anticonvulsant activity in ip dosed Swiss mouse assessed as protection against seizures measured at 0.5 hrs of time to peak effect by maximal electroshock test; type: functional
# In short: (§4)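 Median effective doses (ED50, mg/kg) were determined i.p. in mice at the time of peak effect in the MES, sc PTZ or 6 Hz tests. Only compounds giving at least 50% protection at 100 mg/kg in that test were taken forward.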
# Mus musculus [28] = test: Anticonvulsant activity in ip dosed Swiss mouse assessed as protection against seizures measured at 0.5 hrs of time to peak effect by subcutaneous pentylenetetrazole seizure test; type: functional; in short: as §4
# Mus musculus [29] = test: Anticonvulsant activity in ip dosed Swiss mouse assessed as protection against seizures measured at 0.5 hrs of time to peak effect by 6 Hz test by 6 Hz psychomotor seizure test; type: functional; in short: as §4
# [30] = Toxicity in ip dosed Swiss mouse assessed as induction of motor performance impairment measured within 60 seconds measured at 0.5 hrs of time to peak effect by Chimney test; type: organism-based; conditions: in vivo
# In short: (§5)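 Neurotoxicity was measured i.p. in mice by the chimney test for motor impairment. It was given as the median neurotoxic dose (TD50, mg/kg) at the time of peak effect.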
# Mus musculus [31] = test: Protective index, ratio of neurotoxic TD50 in Swiss mouse by Chimney test to anticonvulsant ED50 in Swiss mouse measured at 0.5 hrs of time to peak effect by subcutaneous pentylenetetrazole seizure test; type: functional; in short: as §3
# Mus musculus [32] = species: Mus musculus; test: Protective index, ratio of neurotoxic TD50 in Swiss mouse by Chimney test to anticonvulsant ED50 in Swiss mouse measured at 0.5 hrs of time to peak effect by 6 Hz test by 6 Hz psychomotor seizure test; type: functional; in short: as §3
# Mus musculus [33] = test: Anticonvulsant activity in ip dosed Swiss mouse assessed as protection against seizures measured at 0.25 hrs of time to peak effect by maximal electroshock test; type: functional; in short: as §4
# Mus musculus [34] = test: Anticonvulsant activity in ip dosed Swiss mouse assessed as protection against seizures measured at 0.25 hrs of time to peak effect by subcutaneous pentylenetetrazole seizure test; type: functional; in short: as §4
# Mus musculus [35] = test: Anticonvulsant activity in ip dosed Swiss mouse assessed as protection against seizures measured at 0.25 hrs of time to peak effect by 6 Hz test by 6 Hz psychomotor seizure test; type: functional; in short: as §4
# [36] = Toxicity in ip dosed Swiss mouse assessed as induction of motor performance impairment measured within 60 seconds measured at 0.25 hrs of time to peak effect by Chimney test; type: organism-based; conditions: in vivo; in short: as §5
# Mus musculus [37] = species: Mus musculus; test: Protective index, ratio of neurotoxic TD50 in Swiss mouse by Chimney test to anticonvulsant ED50 in Swiss mouse measured at 0.25 hrs of time to peak effect by maximal electroshock test; in short: as §3
# Mus musculus [38] = test: Protective index, ratio of neurotoxic TD50 in Swiss mouse by Chimney test to anticonvulsant ED50 in Swiss mouse measured at 0.25 hrs of time to peak effect by subcutaneous pentylenetetrazole seizure test; type: functional; in short: as §3
# Mus musculus [39] = species: Mus musculus; test: Protective index, ratio of neurotoxic TD50 in Swiss mouse by Chimney test to anticonvulsant ED50 in Swiss mouse measured at 0.25 hrs of time to peak effect by 6 Hz test by 6 Hz psychomotor seizure test; type: functional; in short: as §3
Compound,Activity (Mus musculus [6]),Activity (Mus musculus [7]),Activity (Mus musculus [8]),Activity (Mus musculus [9]),Activity (Mus musculus [10]),Activity (Mus musculus [11]),Activity (Mus musculus [12]),Activity (Mus musculus [13]),Activity (Mus musculus [14]),Activity (Mus musculus [15]),Activity (Mus musculus [16]),Activity (Mus musculus [17]),Activity (Mus musculus [18]),Activity (Mus musculus [19]),Activity (Mus musculus [20]),Activity (Mus musculus [21]),Activity (Mus musculus [22]),Activity (Mus musculus [23]),Activity (Mus musculus [24]),Activity (Mus musculus [25]),also measured
CC1(C)O[C@@H]2[C@@H](CO[C@@]3(COS(N)(=O)=O)OC(C)(C)O[C@@H]23)O1,,,,,,,,,,,,,,,,,,,,,inhibition (Rattus norvegicus [1]): 3.1%
NC(=O)N1c2ccccc2C=Cc2ccccc21,,,,,,,,,,,,,,,,,,,,,inhibition (Rattus norvegicus [2]): 17.4%; inhibition (Rattus norvegicus [3]): 4.6%; inhibition (Rattus norvegicus [4]): 2.7%; inhibition (Rattus norvegicus [5]): 33.6%
CC(C(=O)N1CCN(c2cccc(Cl)c2)CC1)N1C(=O)CCC1=O (racemic),75%,100%,75%,50%,50%,75%,50%,0%,75%,75%,75%,75%,50%,75%,50%,25%,100%,100%,75%,25%,Ratio TD50/ED50 (Mus musculus [26]): 1.69; ED50 (Mus musculus [27]): 119 mg/kg; ED50 (Mus musculus [28]): 69.6 mg/kg; ED50 (Mus musculus [29]): 50.4 mg/kg; TD50 at 0.5 h [30]: 202 mg/kg; Ratio TD50/ED50 (Mus musculus [31]): 2.9; Ratio TD50/ED50 (Mus musculus [32]): 4
CC(C(=O)N1CCN(c2ccccc2C(F)(F)F)CC1)N1C(=O)CCC1=O (racemic),100%,100%,75%,75%,100%,25%,25%,0%,100%,100%,75%,50%,100%,75%,25%,0%,100%,25%,0%,0%,ED50 (Mus musculus [33]): 75.5 mg/kg; ED50 (Mus musculus [34]): 87.1 mg/kg; ED50 (Mus musculus [35]): 74.2 mg/kg; TD50 at 0.25 h [36]: 149 mg/kg; Ratio TD50/ED50 (Mus musculus [37]): 1.97; Ratio TD50/ED50 (Mus musculus [38]): 1.71; Ratio TD50/ED50 (Mus musculus [39]): 2.01
CCC1(C)CC(=O)NC1=O (centres undefined) [ETHOSUXIMIDE],,,,,,,,,,,,,,,,,,,,,ED50 (Mus musculus [33]): > 500 mg/kg; ED50 (Mus musculus [34]): 148 mg/kg; ED50 (Mus musculus [35]): > 200 mg/kg; TD50 at 0.25 h [36]: 722 mg/kg; Ratio TD50/ED50 (Mus musculus [38]): 4.89
